From ChEMBL document CHEMBL4689842, “EUbOPEN Chemogenomics Library wave 1” (2021)
Values joined by “and” are separate entries in the source; they are usually repeats but may differ in a detail not shown here. Equal values may be shown once.

System: HEK-293T
Assay: Multiplex assay against HEK293T;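 as to Population Tubulin-Different-Phenotype (%): share of the cells with healthy nuclei that show this phenotype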
Type: toxicity, cell-based
Conditions: human
Summary of the method: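 Cells were classed with CellPathfinder machine-learning gating, first as Hoechst high-intensity objects or normal cells, then (normal cells) as healthy, pyknosed or fragmented nuclei, and finally (pyknosed cells) as mitotic or apoptotic. Staining of live cells at seeding used Hoechst33342, BioTracker Green Microtubule Cytoskeleton Dye, MitoTracker Red and Annexin V Alexa Fluor 680, with imaging on a CQ1 microscope at 37°C and 5% CO2 after compound addition. Tubulin, mitochondrial-mass and membrane-permeability phenotypes are per cents of healthy-nucleus cells.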

[1] = 12 h, 1 µM, compound concentration 1 uM, replicate 1
[2] = 12 h, 1 µM, compound concentration 1 uM, replicate 2
[3] = 12 h, 10 µM, compound concentration 10 uM, replicate 1
[4] = 12 h, 10 µM, compound concentration 10 uM, replicate 2
[5] = 24 h, 1 µM, compound concentration 1 uM, replicate 1
[6] = 24 h, 1 µM, compound concentration 1 uM, replicate 2
[7] = 24 h, 10 µM, compound concentration 10 uM, replicate 1
[8] = 24 h, 10 µM, compound concentration 10 uM, replicate 2

Compound: Cc1nc(Nc2n[nH]c3c2CN(C(=O)N[C@H](CN(C)C)c2ccccc2)C3(C)C)c2sccc2n1 [PF-03758309]
- Population Apoptotic (%) [1]: 22%
- Population Fragmented Nuclei (%) [1]: 12%
- Population Healthy Nuclei (%) [1]: 65%
- Population Hoechst High Intensity Objects (%) [1]: 12%
- Population Membrane Permeable-Phenotype (%) [1]: 2%
- Population Mitochondria Different-Phenotype (%) [1]: 5%
- Population Mitotic Cells (%) [1]: 77%
- Population Normal (%) [1]: 87%
- Population Pyknosed Nuclei (%) [1]: 22%
- Population Tubulin-Different-Phenotype (%) [1]: 3%
- Total Cell Count [1]: 616
- Population Apoptotic (%) [2]: 8%
- Population Fragmented Nuclei (%) [2]: 5%
- Population Healthy Nuclei (%) [2]: 87%
- Population Hoechst High Intensity Objects (%) [2]: 3%
- Population Membrane Permeable-Phenotype (%) [2]: 0%
- Population Mitochondria Different-Phenotype (%) [2]: 14%
- Population Mitotic Cells (%) [2]: 91%
- Population Normal (%) [2]: 96%
- Population Pyknosed Nuclei (%) [2]: 6%
- Population Tubulin-Different-Phenotype (%) [2]: 6%
- Total Cell Count [2]: 1340
- Population Apoptotic (%) [3]: 27%
- Population Fragmented Nuclei (%) [3]: 16%
- Population Healthy Nuclei (%) [3]: 49%
- Population Hoechst High Intensity Objects (%) [3]: 17%
- Population Membrane Permeable-Phenotype (%) [3]: 12%
- Population Mitochondria Different-Phenotype (%) [3]: 21%
- Population Mitotic Cells (%) [3]: 72%
- Population Normal (%) [3]: 82%
- Population Pyknosed Nuclei (%) [3]: 33%
- Population Tubulin-Different-Phenotype (%) [3]: 45%
- Total Cell Count [3]: 604
- Population Apoptotic (%) [4]: 24%
- Population Fragmented Nuclei (%) [4]: 3%
- Population Healthy Nuclei (%) [4]: 79%
- Population Hoechst High Intensity Objects (%) [4]: 6%
- Population Membrane Permeable-Phenotype (%) [4]: 10%
- Population Mitochondria Different-Phenotype (%) [4]: 46%
- Population Mitotic Cells (%) [4]: 75%
- Population Normal (%) [4]: 93%
- Population Pyknosed Nuclei (%) [4]: 16%
- Population Tubulin-Different-Phenotype (%) [4]: 87%
- Total Cell Count [4]: 1040
- Population Apoptotic (%) [5]: 23%
- Population Fragmented Nuclei (%) [5]: 9%
- Population Healthy Nuclei (%) [5]: 76%
- Population Hoechst High Intensity Objects (%) [5]: 9%
- Population Membrane Permeable-Phenotype (%) [5]: 3%
- Population Mitochondria Different-Phenotype (%) [5]: 4%
- Population Mitotic Cells (%) [5]: 76%
- Population Normal (%) [5]: 90%
- Population Pyknosed Nuclei (%) [5]: 13%
- Population Tubulin-Different-Phenotype (%) [5]: 6%
- Total Cell Count [5]: 623
- Population Apoptotic (%) [6]: 4%
- Population Fragmented Nuclei (%) [6]: 8%
- Population Healthy Nuclei (%) [6]: 84%
- Population Hoechst High Intensity Objects (%) [6]: 3%
- Population Membrane Permeable-Phenotype (%) [6]: 4%
- Population Mitochondria Different-Phenotype (%) [6]: 11%
- Population Mitotic Cells (%) [6]: 95%
- Population Normal (%) [6]: 96%
- Population Pyknosed Nuclei (%) [6]: 6%
- Population Tubulin-Different-Phenotype (%) [6]: 21%
- Total Cell Count [6]: 1640
- Population Apoptotic (%) [7]: 27%
- Population Fragmented Nuclei (%) [7]: 15%
- Population Healthy Nuclei (%) [7]: 52%
- Population Hoechst High Intensity Objects (%) [7]: 14%
- Population Mitochondria Different-Phenotype (%) [7]: 24%
- Population Mitotic Cells (%) [7]: 72%
- Population Normal (%) [7]: 85%
- Population Pyknosed Nuclei (%) [7]: 31%
- Population Tubulin-Different-Phenotype (%) [7]: 47%
- Total Cell Count [7]: 627
- Population Apoptotic (%) [8]: 14%
- Population Fragmented Nuclei (%) [8]: 4%
- Population Healthy Nuclei (%) [8]: 81%
- Population Hoechst High Intensity Objects (%) [8]: 7%
- Population Membrane Permeable-Phenotype (%) [8]: 8%
- Population Mitochondria Different-Phenotype (%) [8]: 47%
- Population Mitotic Cells (%) [8]: 85%
- Population Normal (%) [8]: 92%
- Population Pyknosed Nuclei (%) [8]: 14%
- Population Tubulin-Different-Phenotype (%) [8]: 89%
- Total Cell Count [8]: 1130

Compound: CN(C)c1ncnc(-c2ccc3nc(Nc4cc(CN5CCN(C(=O)CC(F)(F)F)CC5)ccn4)[nH]c3c2)c1Cl [BAY-440]
- Population Apoptotic (%) [3]: 24% and 18%
- Population Fragmented Nuclei (%) [3]: 30% and 12%
- Population Hoechst High Intensity Objects (%) [3]: 21% and 12%
- Population Mitochondria Different-Phenotype (%) [3]: 16% and 8%
- Population Mitotic Cells (%) [3]: 75% and 81%
- Population Normal (%) [3]: 78% and 87%
- Population Pyknosed Nuclei (%) [3]: 49% and 24%
- Total Cell Count [3]: 575 and 589
- Population Apoptotic (%) [4]: 16% and 6%
- Population Fragmented Nuclei (%) [4]: 2% and 5%
- Population Healthy Nuclei (%) [4]: 79% and 89%
- Population Hoechst High Intensity Objects (%) [4]: 3% and 1%
- Population Membrane Permeable-Phenotype (%) [4]: 12% and 6%
- Population Mitotic Cells (%) [4]: 83% and 93%
- Population Normal (%) [4]: 96% and 98%
- Total Cell Count [4]: 1131 and 1517
- Population Fragmented Nuclei (%) [7]: 29% and 10%
- Population Membrane Permeable-Phenotype (%) [7]: 10% and 16%
- Population Mitotic Cells (%) [7]: 66% and 89%
- Population Normal (%) [7]: 78% and 94%
- Population Tubulin-Different-Phenotype (%) [7]: 65% and 25%
- Total Cell Count [7]: 555 and 720
- Population Apoptotic (%) [8]: 16%
- Population Healthy Nuclei (%) [8]: 76% and 79%
- Population Hoechst High Intensity Objects (%) [8]: 4% and 2%
- Population Membrane Permeable-Phenotype (%) [8]: 8% and 13%
- Population Mitotic Cells (%) [8]: 83%
- Population Normal (%) [8]: 95% and 97%
- Total Cell Count [8]: 1110 and 2572
